Here are results for one compound from ChEMBL document CHEMBL2384910, “Lead optimization of 5-amino-6-(2,2-dimethyl-5-oxo-4-phenylpiperazin-1-yl)-4-hydroxyhexanamides to reduce a cardiac safety issue: discovery of DS-8108b, an orally active renin inhibitor” (Bioorg Med Chem, 2013).

Changes are numbered by the printed parent chain. The source made the active and inactive calls.

For data set [1], the system named is Cynomolgus monkey. Put plainly: Cardiotoxicity in telemetered cynomolgus monkey assessed as ventricular tachycardia at 50 mg/kg, po. In kind it is toxicity, organism-based, Macaca fascicularis, Cardiac ventricle. On the set-up: dose 50 mg/kg, route oral. The note with it: in vivo.
Data set [2] concerns Heart. Put plainly: Cardiotoxicity in anesthetized New Zealand White rabbit heart assessed as prolongation of QTc interval at 10 uM after 20 mins relative to baseline. In kind it is toxicity, tissue-based, Oryctolagus cuniculus. The method in brief: (§1)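 Isolated Langendorff-perfused hearts from female NZW rabbits anesthetized with thiopental 30 mg/kg iv; heart excised into chilled Krebs-Henseleit solution. After parameters stabilized, compound perfused at 10, 30 and 100 µM for 20 min; ECG changes expressed as % change from baseline.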

Data set [3] addresses T1, Renin (Macaca fascicularis) (UniProt Q6DLS0).
T1 sequence (whole entry): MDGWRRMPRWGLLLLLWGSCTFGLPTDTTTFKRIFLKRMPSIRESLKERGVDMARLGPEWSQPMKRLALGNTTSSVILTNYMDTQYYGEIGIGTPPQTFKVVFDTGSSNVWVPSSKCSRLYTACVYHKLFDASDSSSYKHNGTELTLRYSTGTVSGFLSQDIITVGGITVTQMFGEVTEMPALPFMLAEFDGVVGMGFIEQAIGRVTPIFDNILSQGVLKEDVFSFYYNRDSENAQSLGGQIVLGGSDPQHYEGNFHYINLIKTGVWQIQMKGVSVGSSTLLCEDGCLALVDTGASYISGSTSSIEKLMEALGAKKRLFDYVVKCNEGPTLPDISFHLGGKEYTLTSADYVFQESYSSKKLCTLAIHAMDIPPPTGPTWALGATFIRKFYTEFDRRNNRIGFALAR
Put plainly: Ratio of compound IC50 to aliskiren IC50 for renin in cynomolgus monkey plasma.

In data set [4] the test system is Heart. Put plainly: Cardiotoxicity in anesthetized New Zealand White rabbit heart assessed as prolongation of […] at 10 uM after 20 mins relative to baseline. The class given is toxicity, tissue-based, Oryctolagus cuniculus. In a few lines:
as §1

Data set [5] has as its system Cynomolgus monkey. In words: Cardiotoxicity in telemetered cynomolgus monkey assessed as ventricular fibrillation at 50 mg/kg, po. In kind it is toxicity, organism-based, Macaca fascicularis, Cardiac ventricle. The note with it: in vivo. Details: dose 50 mg/kg, route oral.
A short description of data set [6]: Half life in cynomolgus monkey at 3 mg/kg, po by HPLC-MS/MS analysis. The class given is ADME, organism-based, Macaca fascicularis. On the set-up: dose 3 mg/kg, route oral. As to conditions: in vivo. The method in brief:
(§2)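 Blood sampled over 24 h, at least 7 time points; plasma levels by HPLC-MS/MS; parameters from non-compartmental analysis of concentration-time curves.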

Data set [7] in a line: Volume of distribution at steady state in cynomolgus monkey at 1 mg/kg, iv by HPLC-MS/MS analysis. As to conditions: in vivo, read-out: Vdss. The class given is ADME, organism-based, Macaca fascicularis. Details: dose 1 mg/kg, route intravenous.
In data set [8] the test system is Rattus norvegicus. Put plainly: Toxicity in Sprague-Dawley rat electrophysiology model assessed as mortality at 3 to 10 mg/kg, iv. The note with it: in vivo. On the set-up: dose 3-10 mg/kg, route intravenous. The class given is organism-based.
The subject of data set [9] is Heart. Put plainly: Cardiotoxicity in anesthetized New Zealand White rabbit heart assessed as prolongation of heart rate at 10 uM after 20 mins relative to baseline. The class given is toxicity, tissue-based, Oryctolagus cuniculus. In a few lines:
as §1

Data set [10] deals with Heart. Put plainly: Cardiotoxicity in anesthetized New Zealand White rabbit heart assessed as prolongation of QRS width at 10 uM after 20 mins relative to baseline. The class given is toxicity, tissue-based, Oryctolagus cuniculus. In a few lines: as §1
Data set [11] can be described thus: Cmax in cynomolgus monkey at 3 mg/kg, po by HPLC-MS/MS analysis. The class given is ADME, organism-based, Macaca fascicularis. On the set-up: dose 3 mg/kg, route oral. As to conditions: in vivo. In a few lines:
as §2

For data set [12], the species on record is Rattus norvegicus. Put plainly: Displacement of [3H]batrachotoxin from sodium channel (site 2) in Wistar rat brain at 10 uM relative to control. In kind it is tissue-based. In a few lines: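 Rat brain membranes in modified Tris–HCl buffer, pH 7.4, incubated 1 h at 37 °C with 5 nM [3H]batrachotoxin plus test compound. Nonspecific binding defined with excess veratridine. Binding affinity is expressed as percent inhibition relative to vehicle control.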

The subject of data set [13] is Heart. In words: Cardiotoxicity in anesthetized New Zealand White rabbit heart assessed as ventricular tachycardia and ventricular fibrillation at 30 uM after 20 mins. The class given is toxicity, tissue-based, Oryctolagus cuniculus. In a few lines:
as §1

Data set [14] relates to Cynomolgus monkey. In words: Inhibition of renin in furosemide pretreated cynomolgus monkey assessed as reduction in mean arterial blood pressure at 3 mg/kg, po. In kind it is functional, organism-based. Details: dose 3 mg/kg. As to conditions: Macaca fascicularis. The method in brief:
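Conscious freely moving telemetered cynomolgus monkeys (n = 6), furosemide 5 mg/kg/day im for 3 days before dosing; fasted from morning, fed ≥8 h post-dose. Oral 1, 3, 10 mg/kg or 1% methylcellulose, crossover design; arterial pressure recorded from −3 to 24 h; hourly mean MAP; mean ± SEM.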

In data set [15] the target is T2, Renin (Macaca fascicularis, UniProt Q6DLS0).
T2 sequence (Q6DLS0 whole entry): T1 sequence (whole entry)
In words: Inhibition of renin in cynomolgus monkey plasma after 1 hr by RIA. In a few lines:
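Pooled mixed-gender EDTA cynomolgus monkey plasma with pH adjusting solution and Inhibitor A, compound in 1% DMSO final, incubated 1 h at 37 °C. Angiotensin I by competitive RIA; uninhibited and 4 °C controls define % inhibition; IC50 from four-parameter fit; ratio is compound IC50 over aliskiren IC50 in same plasma batch; ≥2 replicates.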

The subject of data set [16] is Rattus norvegicus. In words: Cardiotoxicity in iv bolus dosed Sprague-Dawley rat electrophysiology model assessed as QRS complex abnormalities. The note with it: in vivo. In kind it is toxicity, organism-based. In a few lines: (§3)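 Male Sprague-Dawley rats anesthetized with inactin 100 mg/kg ip; surface lead II ECG recorded continuously. Compounds given as iv bolus via right jugular vein catheter after stabilization; QRS complex abnormality scored as no, moderate or severe change; n = 2 at 10 mg/kg.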

Data set [17] in a line: Clearance in cynomolgus monkey at 1 mg/kg, iv by HPLC-MS/MS analysis. The note with it: in vivo. In kind it is ADME, organism-based, Macaca fascicularis. Details: dose 1 mg/kg, route intravenous.
Data set [18] relates to Cynomolgus monkey. Put plainly: Inhibition of renin in furosemide pretreated cynomolgus monkey plasma at 3 mg/kg, po. In kind it is functional, organism-based. On the set-up: dose 3 mg/kg. The note with it: Macaca fascicularis. The method in brief:
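Cynomolgus monkeys pretreated with furosemide given single oral dose 1, 3 or 10 mg/kg or vehicle 1% methylcellulose. Venous blood into EDTA-2Na tubes at 1, 2, 4, 8, 24 h, chilled, centrifuged cold, plasma frozen; plasma renin activity by radioimmunoassay.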

Data set [19] can be described thus: Oral bioavailability in cynomolgus monkey at 3 mg/kg by HPLC-MS/MS analysis. The class given is ADME, organism-based, Macaca fascicularis. As to conditions: in vivo. The method in brief:
as §2

Data set [20] deals with Rattus norvegicus. Put plainly: Cardiotoxicity in Sprague-Dawley rat electrophysiology model assessed as QRS complex abnormalities at 10 mg/kg, iv by ECG analysis. As to conditions: in vivo. The class given is toxicity, organism-based. Details: dose 10 mg/kg, route intravenous. The method in brief:
as §3

Data set [21] in a line: AUC (0 to 24 hrs) in cynomolgus monkey at 3 mg/kg, po by HPLC-MS/MS analysis. In kind it is ADME, organism-based, Macaca fascicularis. Details: time < 24 hr, dose 3 mg/kg, route oral. The note with it: plasma. The method in brief: as §2
The target in data set [22] is T3, Renin (Homo sapiens, UniProt P00797).
T3 sequence (P00797 whole entry): T1 sequence (whole entry) with A68T, L214I, A235S
In words: Inhibition of human recombinant renin using Arg-Glu(EDANS)-Ile-His-Pro-Phe-His-Leu-Val-Ile-His-Thr-Lys (DABCYL)-Arg as substrate incubated for 10 mins prior to substrate addition measured after 90 mins by fluorescence assay. In a few lines:
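Trypsin-activated recombinant human renin in 50 mM Tris-HCl pH 7.9, 100 mM NaCl, preincubated with compound 10 min at room temperature; FRET substrate Arg-Glu(EDANS)…Lys(DABCYL)-Arg added, 90 min at 37 °C.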

As a reminder, the half-life is the time needed for the level to fall by half in the phase considered. In general, Cmax refers to the highest concentration seen after dosing. As a reminder, the IC50 is the concentration at which inhibition is half-maximal. Broadly, the clearance is the rate of elimination divided by the concentration. What is called bioavailability is the share of a dose that reaches the circulation, judged against a reference dose that is usually intravenous. As a reminder, the AUC(0-t) is the area under the concentration-time curve up to a stated or last time point. With `CC(C)[C@H](C[C@H](O)[C@@H](N)CN1CC(=O)N(c2ccccc2Cl)CC1(C)C)C(=O)NCC(C)(C)C.O=C(O)/C=C/C(=O)O`, the Activity entry in the data set with Cynomolgus monkey [1] is recorded as “Toxic”; in the data set on Heart [2] it was -1.5%; with Heart [4], 68.9%; with Cynomolgus monkey [5] it was “Toxic”; in the data set on Rattus norvegicus [8], “Toxic”; in the data set on Heart [9], -4.6%. The Activity with Heart [10] is 15.6%; in the data set listed under Rattus norvegicus [12] it was 87%; with Heart [13], “Toxic”; in the data set on Rattus norvegicus [16] it was “Dose-dependent effect”; in the data set on Rattus norvegicus [20], “Toxic”. Moreover, the Ratio IC50 in data set [3] amounted to 0.5. In addition, in data set [6], the half-life was 15.3 h. The Vd in data set [7] turned out to be 23.5 L/kg. In data set [11], the maximum concentration (Cmax) is 111 ng/mL. Besides, the inhibition entry in the data set on Cynomolgus monkey [14] and with Cynomolgus monkey [18] was “Active” throughout. Also, the values for the IC50 against Renin [15] and on Renin [22] were 3 nM and 1 nM, respectively. In data set [17], this compound showed a clearance of 28.4 mL/min/kg. For the same compound, the bioavailability in data set [19] turned out to be 26.4%. Further, the exposure AUC(0-t) at 24 h in [21] worked out at 460 ng·h/mL.
